Data taken from ChEMBL document CHEMBL1287724, “Discovery of INCB3344, a potent, selective and orally bioavailable antagonist of human and murine CCR2” (Bioorg Med Chem Lett, 2010).

What was measured:
[1] = molecular target: C-C chemokine receptor type 2 (Homo sapiens, UniProt P41597); test: Displacement of [125I]MCP1 from human CCR2 after 30 mins by gamma counter
[2] = molecular target: C-C chemokine receptor type 2 (Mus musculus, UniProt P51683); test: Displacement of [125I]MCP1 from mouse CCR2 after 30 mins by gamma counter
[3] = Protein binding in mouse serum assessed as unbound fraction; format: ADME, cell-free; details: read-out: PB
[4] = Half life in CD-1 mouse at 5 mg/kg, iv; format: ADME, organism-based; design: dose 5 mg/kg, route intravenous; details: in vivo
Method in brief: (§1)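 CD-1 mice dosed intravenously at 5 mg/kg and orally at 10 mg/kg. Clearance, steady-state volume of distribution and half-life were taken from the iv arm. Cmax and AUC were taken from the po arm. Oral bioavailability was derived from the po and iv exposures.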

[5] = molecular target: Voltage-gated inwardly rectifying potassium channel KCNH2 (Homo sapiens, UniProt Q12809)
[6] = Clearance in CD-1 mouse at 5 mg/kg, iv; format: ADME, organism-based; design: dose 5 mg/kg, route intravenous; details: in vivo; method in brief: as §1
[7] = AUC in CD-1 mouse at 10 mg/kg, po; format: ADME, organism-based; design: dose 10 mg/kg, route oral; details: plasma; method in brief: as §1
[8] = molecular target: T1, C-C chemokine receptor type 1 (Mus musculus, UniProt P51675); test: Inhibition of mouse CCR1
T1 sequence (P51675 whole entry): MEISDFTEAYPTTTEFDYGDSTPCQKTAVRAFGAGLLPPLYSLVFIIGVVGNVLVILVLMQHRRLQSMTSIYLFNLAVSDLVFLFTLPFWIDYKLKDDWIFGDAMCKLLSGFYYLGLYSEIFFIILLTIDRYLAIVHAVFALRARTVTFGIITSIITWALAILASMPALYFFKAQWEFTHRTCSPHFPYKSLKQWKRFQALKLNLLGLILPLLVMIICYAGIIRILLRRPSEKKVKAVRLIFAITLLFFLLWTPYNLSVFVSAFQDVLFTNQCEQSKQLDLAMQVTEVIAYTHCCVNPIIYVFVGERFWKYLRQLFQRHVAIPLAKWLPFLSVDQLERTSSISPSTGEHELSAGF

[9] = molecular target: T2, CCR2 protein (Macaca fascicularis, UniProt Q6Y3N0); test: Inhibition of cynomolgus CCR2
T2 sequence (Q6Y3N0 whole entry): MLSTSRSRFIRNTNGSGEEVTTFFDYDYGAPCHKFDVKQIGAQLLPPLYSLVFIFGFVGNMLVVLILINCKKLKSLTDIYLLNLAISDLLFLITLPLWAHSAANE

[10] = Protein binding in human serum assessed as unbound fraction; format: ADME, cell-free; details: read-out: PB
[11] = molecular target: C-C chemokine receptor type 5 (Mus musculus, UniProt P51682); test: Inhibition of mouse CCR5
[12] = molecular target: T3, C-C chemokine receptor type 2 (Rattus norvegicus, UniProt O55193); test: Inhibition of rat CCR2
T3 sequence (O55193 whole entry): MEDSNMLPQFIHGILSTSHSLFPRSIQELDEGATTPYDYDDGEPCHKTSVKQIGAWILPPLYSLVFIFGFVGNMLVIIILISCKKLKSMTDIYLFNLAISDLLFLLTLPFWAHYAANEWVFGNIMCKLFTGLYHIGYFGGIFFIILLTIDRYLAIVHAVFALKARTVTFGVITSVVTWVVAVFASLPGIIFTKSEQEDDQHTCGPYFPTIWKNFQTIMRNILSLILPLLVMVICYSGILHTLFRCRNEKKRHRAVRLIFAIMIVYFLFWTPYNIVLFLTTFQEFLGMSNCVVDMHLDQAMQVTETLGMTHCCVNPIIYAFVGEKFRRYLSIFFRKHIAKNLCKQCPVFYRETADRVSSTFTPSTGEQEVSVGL

[13] = Oral bioavailability in CD-1 mouse at 10 mg/kg, po; format: ADME, organism-based; details: in vivo; method in brief: as §1
[14] = AUC in BALB/c mouse at 10 mg/kg, po; format: ADME, organism-based; design: dose 10 mg/kg, route oral; details: plasma
[15] = test system: Mus musculus; test: Volume of distribution at steady state in CD-1 mouse at 5 mg/kg, iv; format: ADME, organism-based; design: dose 5 mg/kg, route intravenous; details: in vivo; method in brief: as §1
[16] = Cmax in BALB/c mouse at 10 mg/kg, po; format: ADME, organism-based; design: dose 10 mg/kg, route oral; details: in vivo
[17] = Cmax in CD-1 mouse at 10 mg/kg, po; format: ADME, organism-based; design: dose 10 mg/kg, route oral; details: in vivo; method in brief: as §1

C-C chemokine receptor type 2 (Homo sapiens, UniProt P41597), sequence (P41597 whole entry): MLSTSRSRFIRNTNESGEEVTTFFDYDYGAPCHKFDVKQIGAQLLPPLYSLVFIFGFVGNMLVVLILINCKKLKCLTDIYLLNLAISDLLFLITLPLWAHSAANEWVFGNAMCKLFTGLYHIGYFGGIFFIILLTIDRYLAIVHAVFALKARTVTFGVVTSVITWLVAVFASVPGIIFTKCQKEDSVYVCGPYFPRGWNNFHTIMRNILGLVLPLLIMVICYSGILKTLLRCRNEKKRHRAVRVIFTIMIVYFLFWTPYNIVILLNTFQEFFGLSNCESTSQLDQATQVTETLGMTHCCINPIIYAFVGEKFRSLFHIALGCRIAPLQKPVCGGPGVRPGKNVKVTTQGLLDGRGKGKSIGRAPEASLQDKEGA
C-C chemokine receptor type 2 (Mus musculus, UniProt P51683), sequence (P51683 whole entry): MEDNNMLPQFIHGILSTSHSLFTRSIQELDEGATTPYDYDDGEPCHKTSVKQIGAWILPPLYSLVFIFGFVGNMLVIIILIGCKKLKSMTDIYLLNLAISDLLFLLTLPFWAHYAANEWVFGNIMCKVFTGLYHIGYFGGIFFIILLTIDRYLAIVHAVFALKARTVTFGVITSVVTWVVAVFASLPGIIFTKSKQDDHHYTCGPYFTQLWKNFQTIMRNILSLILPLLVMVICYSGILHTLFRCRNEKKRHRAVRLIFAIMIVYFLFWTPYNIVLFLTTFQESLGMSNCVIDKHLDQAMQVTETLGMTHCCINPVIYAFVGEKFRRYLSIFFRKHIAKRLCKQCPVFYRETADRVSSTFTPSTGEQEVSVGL
C-C chemokine receptor type 5, sequence (P51682 whole entry): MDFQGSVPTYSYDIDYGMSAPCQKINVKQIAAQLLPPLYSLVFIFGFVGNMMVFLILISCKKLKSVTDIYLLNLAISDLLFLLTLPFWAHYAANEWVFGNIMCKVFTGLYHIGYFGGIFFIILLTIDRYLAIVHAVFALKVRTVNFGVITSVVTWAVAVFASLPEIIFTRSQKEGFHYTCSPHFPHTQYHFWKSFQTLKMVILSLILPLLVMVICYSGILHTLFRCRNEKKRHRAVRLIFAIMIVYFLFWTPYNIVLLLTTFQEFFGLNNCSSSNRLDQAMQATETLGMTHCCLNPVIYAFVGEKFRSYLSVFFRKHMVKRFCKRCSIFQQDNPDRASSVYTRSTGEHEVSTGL
Voltage-gated inwardly rectifying potassium channel KCNH2, sequence (Q12809 whole entry): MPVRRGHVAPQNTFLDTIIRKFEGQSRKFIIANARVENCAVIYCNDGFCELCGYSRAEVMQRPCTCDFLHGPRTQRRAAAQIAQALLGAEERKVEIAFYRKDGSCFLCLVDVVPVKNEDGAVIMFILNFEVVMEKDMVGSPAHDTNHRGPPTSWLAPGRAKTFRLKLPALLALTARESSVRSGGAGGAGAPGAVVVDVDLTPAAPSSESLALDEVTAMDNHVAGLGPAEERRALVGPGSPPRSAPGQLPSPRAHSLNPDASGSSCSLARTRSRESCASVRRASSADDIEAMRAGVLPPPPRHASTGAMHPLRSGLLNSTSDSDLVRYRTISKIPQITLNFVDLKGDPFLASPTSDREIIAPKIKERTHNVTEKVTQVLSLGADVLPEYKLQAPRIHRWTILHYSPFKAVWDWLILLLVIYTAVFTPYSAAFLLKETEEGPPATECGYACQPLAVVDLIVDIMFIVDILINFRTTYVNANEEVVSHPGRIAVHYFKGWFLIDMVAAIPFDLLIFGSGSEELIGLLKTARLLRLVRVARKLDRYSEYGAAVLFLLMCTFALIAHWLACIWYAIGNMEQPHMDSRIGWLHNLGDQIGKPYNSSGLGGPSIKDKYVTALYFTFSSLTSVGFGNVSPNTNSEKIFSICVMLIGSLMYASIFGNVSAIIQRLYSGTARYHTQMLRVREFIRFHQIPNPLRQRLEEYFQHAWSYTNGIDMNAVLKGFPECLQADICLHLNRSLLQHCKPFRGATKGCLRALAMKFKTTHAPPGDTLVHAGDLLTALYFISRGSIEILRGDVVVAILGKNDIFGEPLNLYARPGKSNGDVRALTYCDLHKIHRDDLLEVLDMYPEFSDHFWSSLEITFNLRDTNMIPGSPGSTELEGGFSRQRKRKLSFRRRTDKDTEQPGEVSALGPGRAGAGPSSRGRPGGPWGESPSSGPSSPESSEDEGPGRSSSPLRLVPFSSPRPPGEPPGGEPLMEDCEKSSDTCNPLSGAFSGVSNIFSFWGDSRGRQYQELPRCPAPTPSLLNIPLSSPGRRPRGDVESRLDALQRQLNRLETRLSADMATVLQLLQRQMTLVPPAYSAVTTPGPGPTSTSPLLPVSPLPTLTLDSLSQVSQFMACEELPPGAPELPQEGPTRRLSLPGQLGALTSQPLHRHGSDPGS

## CCCCO[C@H]1CN([C@H]2CC[C@@H](c3ccccc3)CC2)C[C@@H]1NC(=O)CNC(=O)c1cccc(C(F)(F)F)c1
[1]
  IC50: 47 nM
[2]
  IC50: 54 nM

## O=C(CNC(=O)c1cccc(C(F)(F)F)c1)N[C@H]1CN([C@H]2CC[C@H](c3ccccc3)C2)C[C@@H]1O
[1]
  IC50: > 1000 nM

## CCO[C@H]1CN([C@H]2CC[C@@](O)(c3ccc4c(c3)OCO4)CC2)C[C@@H]1NC(=O)CNC(=O)c1cccc(C(F)(F)F)c1
[3]
  fraction unbound: 0.15
[4]
  half-life: 1 h
[5]
  IC50: 13000 nM
[6]
  clearance: 85 mL/min/kg
[7]
  AUC: 2.66 µM·h
[8]
  IC50: > 1000 nM
[9]
  IC50: 16 nM
[10]
  fraction unbound: 0.24
[11]
  IC50: > 3000 nM
[12]
  IC50: 7.3 nM
[13]
  bioavailability: 47%
[14]
  AUC: 3.89 µM·h
[15]
  Vdss: 2.8 L/kg
[16]
  Cmax: 961 nM
[17]
  Cmax: 1890 nM

## CCO[C@H]1CN([C@H]2CC[C@@](O)(c3ccccc3)CC2)C[C@@H]1NC(=O)CNC(=O)c1cccc(C(F)(F)F)c1
[3]
  fraction unbound: 0.18
[1]
  IC50: 2.3 nM
[10]
  fraction unbound: 0.26
[2]
  IC50: 10 nM

## CCO[C@H]1CN([C@H]2CC[C@@](O)(c3ccc(C)cc3)CC2)C[C@@H]1NC(=O)CNC(=O)c1cccc(C(F)(F)F)c1
[3]
  fraction unbound: 0.079
[1]
  IC50: 2.3 nM
[2]
  IC50: 2.1 nM

## O=C(CNC(=O)c1cccc(C(F)(F)F)c1)N[C@H]1CN([C@H]2CC[C@H](c3ccccc3)CC2)C[C@@H]1O
[1]
  IC50: > 1000 nM

## O=C(CNC(=O)c1cccc(C(F)(F)F)c1)N[C@H]1CN([C@H]2CC[C@@H](c3ccccc3)C2)C[C@@H]1O
[1]
  IC50: 120 nM

## O=C(CNC(=O)c1cccc(C(F)(F)F)c1)N[C@H]1CN([C@H]2CCC[C@@H](c3ccccc3)C2)C[C@@H]1O
[1]
  IC50: > 1000 nM

## O=C(CNC(=O)c1cccc(C(F)(F)F)c1)N[C@H]1CN([C@H]2CC[C@@H](c3ccccc3)CC2)C[C@@H]1O
[1]
  IC50: 7.4 nM
[10]
  fraction unbound: 0.026
[2]
  IC50: 186 nM

## CCO[C@H]1CN([C@H]2CC[C@@H](c3ccccc3)CC2)C[C@@H]1NC(=O)CNC(=O)c1cccc(C(F)(F)F)c1
[3]
  fraction unbound: 0.023
[1]
  IC50: 0.95 nM
[10]
  fraction unbound: < 0.005
[2]
  IC50: 1.9 nM

## O=C(CNC(=O)c1cccc(C(F)(F)F)c1)N[C@H]1CN([C@H]2CCC[C@H](c3ccccc3)C2)C[C@@H]1O
[1]
  IC50: > 1000 nM

## O=C(CNC(=O)c1cccc(C(F)(F)F)c1)N[C@H]1CN(C2CCN(c3ccccc3)CC2)C[C@@H]1O
[1]
  IC50: 649 nM

## O=C(CNC(=O)c1cccc(C(F)(F)F)c1)N[C@H]1CN([C@H]2CC[C@@H](c3ccccc3)CC2)C[C@@H]1OCc1ccccc1
[1]
  IC50: 17 nM
[2]
  IC50: 51 nM

## CCCO[C@H]1CN([C@H]2CC[C@@H](c3ccccc3)CC2)C[C@@H]1NC(=O)CNC(=O)c1cccc(C(F)(F)F)c1
[1]
  IC50: 2.9 nM
[2]
  IC50: 1.9 nM
